# Published values collected from several papers.
# Compare with care: the assays were run in different laboratories.
# Observed: cell growth or viability
Structure (SMILES),cell line,assay,conditions,endpoint,value
Cn1cc2cc(C(F)(F)c3nnc4ccc(-c5cnn(C6CC6)c5)nn34)c(F)cc2n1,MKN-45,CCK-8,72 h,IC50,0.012 µM
CC[C@@]1(O)C(=O)OCc2c1cc1n(c2=O)Cc2cc3ccccc3nc2-1,MP41,ATP luminescence,72 h,IC50,0.117 µM
N.N.O=C([O-])C1(C(=O)[O-])CCC1.[Pt+2],Vero,MTT,48 h,IC50,506 µM
COc1cc(C(=O)c2nc(-c3cccc4[nH]ccc34)c(Br)[nH]2)cc(OC)c1OC,M14,MTS,72 h,IC50,> 1 µM
CC(=O)N[C@H]1[C@@H](O[C@@H]2O[C@H](C[C@@H](O)[C@H]3O[C@@H](n4ccc(=O)[nH]c4=O)[C@H](O)[C@@H]3O)[C@H](O)[C@H](O)[C@H]2NC(=O)/C=C/CCCCCCCCCC(C)C)O[C@H](CO)[C@@H](O)[C@@H]1O,SK-BR-3,WST-1,,IC50,0.11 µM
COc1c(C)c2c(c(O)c1C/C=C(\C)CCC(=O)O)C(=O)OC2,MDA-MB-436,,,IC50,1.12 µM
COc1cc(C(=O)c2nc(-c3c[nH]c4cccc(C)c34)c[nH]2)cc(OC)c1OC,M14,MTS,72 h,IC50,0.167 µM
O=C(NCc1ccccc1)c1cn(Cc2ccc(C(F)(F)F)cc2)c2ccc(Oc3ccccc3)cc2c1=O,HCC70,,72 h,CC50,20.5 µM
Cc1sc2c(c1C)C(c1ccc(Cl)cc1)=N[C@@H](CC(N)=O)c1nnc(C)n1-2,MP41,ATP luminescence,72 h,IC50,0.153 µM
O=C(Nc1ccc(Cl)cc1)Nc1cccc(-c2cn(Cc3ccc(Br)cc3)nn2)c1,NCI-H1299,CCK-8,"50 µM, 72 h",viability,76.7%
N.N.[Cl][Pt][Cl],Vero,MTT,48 h,IC50,63.1 µM
